According to ChEMBL document CHEMBL2417509, “Synthesis and biological evaluation of prodigiosene conjugates of porphyrin, estrone and 4-hydroxytamoxifen” (2013):

Tests used:
Type in all cases: functional
RXF 393 = experiment: Cytotoxicity against human RXF393 cells after 2 days by sulforhodamine B assay; conditions: RXF 393, 48 h
Procedure, shortened: (§1)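 NCI60 multi-dose screen, 59 human tumour lines available. Cells exposed to compound across a 5-log mol/L concentration range for 2 days, then fixed and stained with sulphorhodamine B, optical density read. Growth inhibition calculated against time-zero control and untreated cells. GI50 derived from the dose series, average of two replicates.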

NCI-H322M = experiment: Cytotoxicity against human NCI-H322M cells after 2 days by sulforhodamine B assay; conditions: 48 h; procedure, shortened: as §1
SK-MEL-28 = experiment: Cytotoxicity against human SK-MEL-28 cells after 2 days by sulforhodamine B assay; conditions: SK-MEL-28, 48 h; procedure, shortened: as §1
SNB-19 = experiment: Cytotoxicity against human SNB19 cells after 2 days by sulforhodamine B assay; conditions: SNB-19, 48 h
Procedure, shortened: (§2)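 NCI DTP NCI60 multi-dose screen (59 human tumour lines available). Cells exposed to compound over a 5-log mol/L concentration range for 2 days, then fixed and stained with sulphorhodamine B, with optical density read. Growth inhibition calculated relative to time-zero cells and untreated cells, giving GI50 (half-maximal growth inhibition concentration). Average of two replicates.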

[1] = Cytotoxicity against human NCI-ADR-RES cells after 2 days by sulforhodamine B assay; conditions: 48 h; procedure, shortened: as §1
U-251 = experiment: Cytotoxicity against human U251 cells after 2 days by sulforhodamine B assay; conditions: U-251, 48 h; procedure, shortened: as §2
SK-OV-3 = experiment: Cytotoxicity against human SKOV3 cells after 2 days by sulforhodamine B assay; conditions: SK-OV-3, 48 h; procedure, shortened: as §1
A498 = experiment: Cytotoxicity against human A498 cells after 2 days by sulforhodamine B assay; conditions: A498, 48 h; procedure, shortened: as §1
MDA-MB-468 = experiment: Cytotoxicity against human MDA-MB-468 cells after 2 days by sulforhodamine B assay; conditions: MDA-MB-468, 48 h; procedure, shortened: as §1
HL-60(TB) = experiment: Cytotoxicity against human HL-60(TB) cells after 2 days by sulforhodamine B assay; conditions: HL-60, 48 h
Procedure, shortened: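 NCI60 multi-dose screen: cells exposed to compound over a 5-log mol/L concentration range for 2 days, then fixed and stained with sulphorhodamine B and optical density read. Growth inhibition calculated relative to time-zero control and untreated cells; GI50 reported as average of two replicates.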

786-0 = experiment: Cytotoxicity against human 786-0 cells after 2 days by sulforhodamine B assay; conditions: 786-0, 48 h; procedure, shortened: as §1
SNB-75 = experiment: Cytotoxicity against human SNB75 cells after 2 days by sulforhodamine B assay; conditions: SNB-75, 48 h; procedure, shortened: as §2
IGROV-1 = experiment: Cytotoxicity against human IGROV1 cells after 2 days by sulforhodamine B assay; conditions: IGROV-1, 48 h; procedure, shortened: as §1
LOX IMVI = experiment: Cytotoxicity against human LOXIMVI cells after 2 days by sulforhodamine B assay; conditions: 48 h; procedure, shortened: as §1
BT-549 = experiment: Cytotoxicity against human BT549 cells after 2 days by sulforhodamine B assay; conditions: BT-549, 48 h; procedure, shortened: as §1
MOLT-4 = experiment: Cytotoxicity against human MOLT4 cells after 2 days by sulforhodamine B assay; conditions: MOLT-4, 48 h; procedure, shortened: as §1
HT-29 = experiment: Cytotoxicity against human HT-29 cells after 2 days by sulforhodamine B assay; conditions: HT-29, 48 h; procedure, shortened: as §1
SK-MEL-5 = experiment: Cytotoxicity against human SK-MEL-5 cells after 2 days by sulforhodamine B assay; conditions: SK-MEL-5, 48 h; procedure, shortened: as §1
SF-268 = experiment: Cytotoxicity against human SF268 cells after 2 days by sulforhodamine B assay; conditions: SF-268, 48 h; procedure, shortened: as §1
NCI-H23 = experiment: Cytotoxicity against human NCI-H23 cells after 2 days by sulforhodamine B assay; conditions: NCI-H23, 48 h; procedure, shortened: as §1
UACC-62 = experiment: Cytotoxicity against human UACC62 cells after 2 days by sulforhodamine B assay; conditions: UACC-62, 48 h; procedure, shortened: as §2
T47D = experiment: Cytotoxicity against human T47D cells after 2 days by sulforhodamine B assay; conditions: 48 h; procedure, shortened: as §2
HCC 2998 = experiment: Cytotoxicity against human HCC2998 cells after 2 days by sulforhodamine B assay; conditions: HCC 2998, 48 h; procedure, shortened: as §1
NCI-H522 = experiment: Cytotoxicity against human NCI-H522 cells after 2 days by sulforhodamine B assay; conditions: NCI-H522, 48 h; procedure, shortened: as §1
HOP-92 = experiment: Cytotoxicity against human HOP92 cells after 2 days by sulforhodamine B assay; conditions: HOP-92, 48 h; procedure, shortened: as §1
MDA-MB-231 = experiment: Cytotoxicity against human MDA-MB-231 cells after 2 days by sulforhodamine B assay; conditions: MDA-MB-231, 48 h; procedure, shortened: as §1
RPMI-8226 = experiment: Cytotoxicity against human RPMI8226 cells after 2 days by sulforhodamine B assay; conditions: RPMI-8226, 48 h; procedure, shortened: as §1
M14 = experiment: Cytotoxicity against human M14 cells after 2 days by sulforhodamine B assay; conditions: M14, 48 h; procedure, shortened: as §1
[2] = read-out: LC50 (the source's name)

For `CCC(=C(c1ccc(OCCN(C)C)cc1)c1ccc(OC(=O)CCCCC(=O)C2=C(C)/C(=C/c3[nH]c(-c4ccc[nH]4)cc3OC)N=C2C)cc1)c1ccccc1`, the GI50 (RXF 393) was 3.89 µM, the LC50 (concentration killing 50% of cells) (RXF 393) was 44.7 µM and the TGI (RXF 393) was 17.8 µM. The GI50 (NCI-H322M) was 13.5 µM, the LC50 (concentration killing 50% of cells) (NCI-H322M) was 69.2 µM and the TGI (NCI-H322M) was 30.9 µM. For the same molecule, the GI50 (SK-MEL-28) was 11.5 µM, the LC50 (SK-MEL-28) was 49 µM and the TGI (SK-MEL-28) was 24 µM. The GI50 (SNB-19) was 8.13 µM, the TGI (SNB-19) was 23.4 µM and the CC50 (SNB-19; [2]) was 56.2 µM. It also gave a GI50 [1] of 12.6 µM, a TGI [1] of 46.8 µM and a CC50 [1, 2] of over 100 µM. It also gave a GI50 (U-251) of 7.76 µM, an LC50 (U-251) of over 100 µM and a TGI (U-251) of 30.2 µM. The GI50 (SK-OV-3) was 14.1 µM, the LC50 (concentration killing 50% of starting cells) (SK-OV-3) was 52.5 µM and the TGI (SK-OV-3) was 26.9 µM. The GI50 (A498) was 12.9 µM, the LC50 (A498) was 53.7 µM and the TGI (A498) was 26.3 µM. It also gave a GI50 (MDA-MB-468) of 2.45 µM, an LC50 (MDA-MB-468) of 41.7 µM and a TGI (MDA-MB-468) of 14.8 µM. For the same molecule, the GI50 (HL-60(TB)) was 18.2 µM, the TGI (HL-60(TB)) was 41.7 µM and the CC50 (HL-60(TB); [2]) was 97.7 µM. The GI50 (786-0) was 4.79 µM, the LC50 (concentration killing 50% of cells) (786-0) was 52.5 µM and the TGI (786-0) was 19 µM. The GI50 (SNB-75) was 5.25 µM, the LC50 (concentration killing 50% of starting cells) (SNB-75) was 44.7 µM and the TGI (SNB-75) was 18.2 µM. For the same molecule, the GI50 (IGROV-1) was 13.2 µM, the LC50 (IGROV-1) was over 100 µM and the TGI (IGROV-1) was 45.7 µM. The GI50 (LOX IMVI) was 2.04 µM, the LC50 (LOX IMVI) was 43.6 µM and the TGI (LOX IMVI) was 5.13 µM. It also gave a GI50 (BT-549) of 3.55 µM, an LC50 (concentration killing 50% of cells present at time zero) (BT-549) of 41.7 µM and a TGI (BT-549) of 17 µM. The GI50 (MOLT-4) was 1.74 µM, the TGI (MOLT-4) was 25.1 µM and the CC50 (MOLT-4; [2]) was over 100 µM. It also gave a GI50 (HT-29) of 3.02 µM, an LC50 (HT-29) of 74.1 µM and a TGI (HT-29) of 14.8 µM. For the same molecule, the GI50 (SK-MEL-5) was 1.62 µM, the LC50 (concentration killing 50% of cells) (SK-MEL-5) was 6.03 µM and the TGI (SK-MEL-5) was 3.09 µM. The GI50 (SF-268) was 7.76 µM, the LC50 (concentration killing 50% of cells) (SF-268) was over 100 µM and the TGI (SF-268) was 30.2 µM. It also gave a GI50 (NCI-H23) of 12.6 µM, an LC50 (concentration killing 50% of cells) (NCI-H23) of 69.2 µM and a TGI (NCI-H23) of 29.5 µM. It also gave a GI50 (UACC-62) of 4.9 µM, a TGI (UACC-62) of 17.8 µM and a CC50 (UACC-62; [2]) of 45.7 µM. It also gave a GI50 (T47D) of 1.38 µM, an LC50 (concentration killing 50% of cells) (T47D) of 39.8 µM and a TGI (T47D) of 6.03 µM. For the same molecule, the GI50 (HCC 2998) was 13.2 µM, the LC50 (50% lethal concentration) (HCC 2998) was 53.7 µM and the TGI (HCC 2998) was 26.9 µM. For the same molecule, the GI50 (NCI-H522) was 3.55 µM, the LC50 (NCI-H522) was 43.6 µM and the TGI (NCI-H522) was 14.4 µM. For the same molecule, the GI50 (HOP-92) was 1.12 µM, the TGI (HOP-92) was 6.31 µM and the CC50 (HOP-92; [2]) was 47.9 µM. The GI50 (MDA-MB-231) was 2 µM, the LC50 (MDA-MB-231) was 33.9 µM and the TGI (MDA-MB-231) was 11.5 µM. The GI50 (RPMI-8226) was 3.16 µM, the LC50 (concentration killing 50% of cells present at time zero) (RPMI-8226) was over 100 µM and the TGI (RPMI-8226) was 19 µM. It also gave a GI50 (M14) of 1.82 µM, a TGI (M14) of 3.98 µM and a CC50 (M14; [2]) of 8.71 µM.
